Laboratory results reported in ChEMBL document CHEMBL3877264, “Quinolidene-rhodanine conjugates: Facile synthesis and biological evaluation” (Eur J Med Chem, 2017).
Values after ≈ are worked out from the molar mass of the structure shown.

Legend:
Assay type in all cases: functional
[1] = Antifungal activity against Fusarium oxysporum NCIM 1332 by standard agar method
Method in brief: (§1)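 MICs determined by standard agar method; DMSO as solvent control.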

Staphylococcus aureus [2] = assay: Growth inhibition of Staphylococcus aureus NCIM 2010 at 30 ug/ml measured after 12 hrs relative to control; details: NCIM 2010, 12 h, read-out: GI
Method in brief: (§2)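 Bacteria grown in LB at 37 °C and 180 rpm to OD 1. Compounds added to wells, then 0.1% inoculum of 1 OD culture (620 nm). Growth read as OD at 620 nm after 8 h for gram-negative and after 12 h for gram-positive strains.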

Bacillus subtilis [3] = assay: Growth inhibition of Bacillus subtilis NCIM 2079 at 30 ug/ml measured after 12 hrs relative to control; details: NCIM 2079, 12 h, read-out: GI; method in brief: as §2
Staphylococcus aureus [4] = assay: Growth inhibition of Staphylococcus aureus NCIM 2010 at 10 ug/ml measured after 12 hrs relative to control; details: NCIM 2010, 12 h, read-out: GI; method in brief: as §2
Staphylococcus aureus [5] = assay: Growth inhibition of Staphylococcus aureus NCIM 2010 at 3 ug/ml measured after 12 hrs relative to control; details: NCIM 2010, 12 h, read-out: GI; method in brief: as §2
Bacillus subtilis [6] = assay: Growth inhibition of Bacillus subtilis NCIM 2079 at 10 ug/ml measured after 12 hrs relative to control; details: NCIM 2079, 12 h, read-out: GI; method in brief: as §2
Bacillus subtilis [7] = assay: Growth inhibition of Bacillus subtilis NCIM 2079 at 3 ug/ml measured after 12 hrs relative to control; details: NCIM 2079, 12 h, read-out: GI; method in brief: as §2
Escherichia coli [8] = assay: Growth inhibition of Escherichia coli NCIM 2688 at 30 ug/ml measured after 8 hrs relative to control; details: NCIM 2688, 8 h, read-out: GI; method in brief: as §2
Escherichia coli [9] = assay: Growth inhibition of Escherichia coli NCIM 2688 at 10 ug/ml measured after 8 hrs relative to control; details: NCIM 2688, 8 h, read-out: GI; method in brief: as §2
Escherichia coli [10] = assay: Growth inhibition of Escherichia coli NCIM 2688 at 3 ug/ml measured after 8 hrs relative to control; details: NCIM 2688, 8 h, read-out: GI; method in brief: as §2
Pseudomonas fluorescens [11] = assay: Growth inhibition of Pseudomonas fluorescens NCIM 2036 at 30 ug/ml measured after 8 hrs relative to control; details: NCIM 2036, 8 h, read-out: GI; method in brief: as §2
Pseudomonas fluorescens [12] = assay: Growth inhibition of Pseudomonas fluorescens NCIM 2036 at 10 ug/ml measured after 8 hrs relative to control; details: NCIM 2036, 8 h, read-out: GI; method in brief: as §2
Pseudomonas fluorescens [13] = assay: Growth inhibition of Pseudomonas fluorescens NCIM 2036 at 3 ug/ml measured after 8 hrs relative to control; details: NCIM 2036, 8 h, read-out: GI; method in brief: as §2
Escherichia coli [14] = assay: Antibacterial activity against Escherichia coli NCIM 2688 measured after 8 hrs; details: NCIM 2688, 8 h; method in brief: as §2
Pseudomonas fluorescens [15] = assay: Antibacterial activity against Pseudomonas fluorescens NCIM 2036 measured after 8 hrs; details: NCIM 2036, 8 h; method in brief: as §2
Staphylococcus aureus [16] = assay: Antibacterial activity against of Staphylococcus aureus NCIM 2010 measured after 12 hrs; details: NCIM 2010, 12 h; method in brief: as §2
Bacillus subtilis [17] = assay: Antibacterial activity against Bacillus subtilis NCIM 2079 measured after 12 hrs; details: NCIM 2079, 12 h; method in brief: as §2
[18] = system: Mycobacterium tuberculosis; assay: Growth inhibition of Mycobacterium bovis BCG ATCC 35743 at dormant stage at 30 ug/ml measured after 12 days by nitrate reductase dye based two fold dilution method relative to control; details: BCG str. ATCC 35743, 288 h, read-out: GI
Method in brief: (§3)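 M. bovis BCG was grown in Dubos medium and assayed in Mycobacterium pheli minimal medium (pH 6.6), with compounds from DMSO stocks. Incubation lasted 8 days for active and 12 days for dormant cultures. Viability was read by nitrate reductase at 540 nm against cell-free blanks, with vehicle set as 100% growth. Primary screen was at 30, 10 and 3 µg/ml, in triplicate, mean ± SD. MIC was taken from dose-response curves.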

[19] = system: Mycobacterium tuberculosis; assay: Growth inhibition of Mycobacterium bovis BCG ATCC 35743 at dormant stage at 10 ug/ml measured after 12 days by nitrate reductase dye based two fold dilution method relative to control; details: BCG str. ATCC 35743, 288 h, read-out: GI; method in brief: as §3
[20] = system: Mycobacterium tuberculosis; assay: Growth inhibition of Mycobacterium bovis BCG ATCC 35743 at dormant stage at 3 ug/ml measured after 12 days by nitrate reductase dye based two fold dilution method relative to control; details: BCG str. ATCC 35743, 288 h, read-out: GI; method in brief: as §3
[21] = system: Mycobacterium tuberculosis; assay: Growth inhibition of Mycobacterium bovis BCG ATCC 35743 at active stage measured after 8 days by nitrate reductase dye based two fold dilution method; details: BCG str. ATCC 35743, 192 h; method in brief: as §3
[22] = system: Mycobacterium tuberculosis; assay: Growth inhibition of Mycobacterium tuberculosis H37Ra ATCC 25177 at dormant stage measured after 12 days by XTT dye based two fold dilution method; details: H37Ra ATCC 25177, 288 h
Method in brief: (§4)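 MTB H37Ra was grown in Dubos medium, then exposed in Mycobacterium pheli minimal medium (pH 6.6) to compounds dissolved in DMSO. The assay ended on day 8 (active) or day 12 (dormant). Viable cells were measured by XTT reduction menadione assay at 470 nm, blank-corrected, relative to vehicle control. Triplicates were expressed as mean ± SD. MIC came from dose-response curves.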

[23] = system: Mycobacterium tuberculosis; assay: Growth inhibition of Mycobacterium bovis BCG ATCC 35743 at dormant stage measured after 12 days by nitrate reductase dye based two fold dilution method; details: BCG str. ATCC 35743, 288 h; method in brief: as §3
[24] = system: Mycobacterium tuberculosis; assay: Growth inhibition of Mycobacterium tuberculosis H37Ra ATCC 25177 at active stage measured after 8 days by XTT dye based two fold dilution method; details: H37Ra ATCC 25177, 192 h; method in brief: as §4
Candida albicans = assay: Antifungal activity against Candida albicans NCIM 3471 by standard agar method; method in brief: as §1
Aspergillus flavus = assay: Antifungal activity against Aspergillus flavus NCIM 539 by standard agar method; method in brief: as §1
Aspergillus niger = assay: Antifungal activity against Aspergillus niger NCIM 1196 by standard agar method; method in brief: as §1
[25] = Antifungal activity against Cryptococcus neoformans NCIM 576 by standard agar method; method in brief: as §1

SMILES	inhibition of growth at 30 µg/mL (Staphylococcus aureus [2])	inhibition of growth at 30 µg/mL (Bacillus subtilis [3])	inhibition of growth at 10 µg/mL (Staphylococcus aureus [4])	inhibition of growth at 3 µg/mL (Staphylococcus aureus [5])	inhibition of growth at 10 µg/mL (Bacillus subtilis [6])	inhibition of growth at 3 µg/mL (Bacillus subtilis [7])	inhibition of growth at 30 µg/mL (Escherichia coli [8])	inhibition of growth at 10 µg/mL (Escherichia coli [9])	inhibition of growth at 3 µg/mL (Escherichia coli [10])	inhibition of growth at 30 µg/mL (Pseudomonas fluorescens [11])	inhibition of growth at 10 µg/mL (Pseudomonas fluorescens [12])	inhibition of growth at 3 µg/mL (Pseudomonas fluorescens [13])	MIC (Escherichia coli [14])	MIC (Pseudomonas fluorescens [15])	MIC (Staphylococcus aureus [16])	MIC (Bacillus subtilis [17])	inhibition of growth at 30 µg/mL [18]	inhibition of growth at 10 µg/mL [19]	inhibition of growth at 3 µg/mL [20]	IC50 [21]	also measured
COc1ccc2nc(Cl)c(/C=C3\SC(=S)N(CCC(=O)O)C3=O)cc2c1	-16.1%	-3.99%	-21.7%	-2.06%	-1.08%	-6.61%	13.5%	14.4%	20.7%	-27.3%	-17%	-4.49%	> 30 µg/mL	> 30 µg/mL	> 30 µg/mL	> 30 µg/mL	27.2%	27.2%	25.4%	> 30 µg/mL	MIC [1]: 175 µg/mL (≈ 428 µM); IC90 [21]: > 30 µg/mL; IC50 [22]: > 30 µg/mL; IC90 [22]: > 30 µg/mL; IC50 [23]: > 30 µg/mL; IC90 [23]: > 30 µg/mL; IC50 [24]: > 30 µg/mL; IC90 [24]: > 30 µg/mL; MIC (Candida albicans): 125 µg/mL (≈ 306 µM); MIC (Aspergillus flavus): 100 µg/mL (≈ 245 µM); MIC (Aspergillus niger): 175 µg/mL (≈ 428 µM); MIC [25]: 150 µg/mL (≈ 367 µM)
CCOc1ccc2nc(Cl)c(/C=C3\SC(=S)N(CC(=O)O)C3=O)cc2c1	-9.57%	-2.41%	-13.4%	2.94%	-0.253%	-12.7%	71.9%	18.5%	5.91%	4.87%	24.4%	-5.49%	> 30 µg/mL	> 30 µg/mL	> 30 µg/mL	> 30 µg/mL	9.17%	24.8%	26.3%	> 30 µg/mL	MIC [1]: 150 µg/mL (≈ 367 µM); IC90 [21]: > 30 µg/mL; IC50 [22]: > 30 µg/mL; IC90 [22]: > 30 µg/mL; IC50 [23]: > 30 µg/mL; IC90 [23]: > 30 µg/mL; IC50 [24]: > 30 µg/mL; IC90 [24]: > 30 µg/mL; MIC (Aspergillus flavus): 100 µg/mL (≈ 245 µM); MIC (Aspergillus niger): 125 µg/mL (≈ 306 µM)
COc1ccc2nc(Cl)c(/C=C3\SC(=S)N(CC(=O)O)C3=O)cc2c1	-35.7%	-33.3%	-25.4%	-29.3%	-37.3%	-37%	-50.9%	-19.5%	-23.7%	-6.43%	0.664%	-4.12%	> 30 µg/mL	> 30 µg/mL	> 30 µg/mL	> 30 µg/mL	32%	27.3%	6.02%	> 30 µg/mL	MIC [1]: 125 µg/mL (≈ 317 µM); IC90 [21]: > 30 µg/mL; IC50 [22]: > 30 µg/mL; IC90 [22]: > 30 µg/mL; IC50 [23]: > 30 µg/mL; IC90 [23]: > 30 µg/mL; IC50 [24]: > 30 µg/mL; IC90 [24]: > 30 µg/mL; MIC (Candida albicans): 150 µg/mL (≈ 380 µM); MIC (Aspergillus flavus): 200 µg/mL (≈ 507 µM); MIC [25]: 150 µg/mL (≈ 380 µM)
O=C(O)CCN1C(=O)/C(=C/c2cc3cc(Cl)ccc3nc2Cl)SC1=S	-65.7%	0.333%	-36.7%	-7.27%	-1.12%	1.91%	37.3%	27.1%	20.6%	-10%	6.58%	3.17%	> 30 µg/mL	> 30 µg/mL	> 30 µg/mL	> 30 µg/mL	56.5%	25.7%	13.7%	> 30 µg/mL	IC90 [21]: > 30 µg/mL; IC50 [22]: > 30 µg/mL; IC90 [22]: > 30 µg/mL; IC50 [23]: > 30 µg/mL; IC90 [23]: > 30 µg/mL; IC50 [24]: > 30 µg/mL; IC90 [24]: > 30 µg/mL; MIC (Candida albicans): 200 µg/mL (≈ 484 µM); MIC (Aspergillus flavus): 100 µg/mL (≈ 242 µM); MIC (Aspergillus niger): 200 µg/mL (≈ 484 µM); MIC [25]: 150 µg/mL (≈ 363 µM)
